# Data published in PubChem BioAssay.
# The source made the active and inactive calls.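 How the source made its calls, unless noted: active means viability at or below 30% in both replicate assays; inconclusive means viability at or below 30% in just one of the two assays; inactive means the rest.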
# Legend:
# [1] = HUVEC growth inhibition – cell-based, human, primary screen (AID 575); conditions: HUVEC proliferation, CellTiter-Glo luminescence, 72 h; at 10 µM; stronger effect = lower value;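 further: 100% = median of untreated cell wells with 0.1% DMSO on each plate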
# Method in brief: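 Assay system: primary human umbilical vein endothelial cells / Buffer or medium: endothelial basal medium with 2% FBS plus growth supplements / Compound dosing: one dose, 10 µM final, 0.1% DMSO / Timing: 72 h treatment at 37 °C / Signal: CTG luminescence / Benchmarks: 32 DMSO-only cell-control wells (high), 32 MePR drug-control wells (low) per plate / Plate: collagen-coated 384-well format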
# [2] = growth inhibitors of H69AR lung tumor, primary screen, human, duplicate replicates (AID 580;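 active means viability at or under a set limit in both replicates, limit being median viability minus 3 SD, cut at about 48% in these data, passing the limit was not always enough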;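 further: 100% = mean luminescence of untreated wells and 0% = no signal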); conditions: H69AR lung tumor cells viability, ATP luminescence, 72 h; at 10 µM; stronger effect = lower value
# [3] = reversal of MRP1-mediated doxorubicin resistance, pilot screen, H69AR cells, doxorubicin co-treatment (AID 601;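 active means viability loss from added drug above about 55%, and viability with drug at most 40%, in both replicates, limit read from the data, passing the limit was not always enough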); conditions: CellTiter-Glo, 72 h, at 10 µM; for differential viability (reversal): stronger effect = higher value
# [4] = 384-well plate pilot, post-Golgi transport modulator project, inhibition of yeast transport mutant growth (AID 636; in the data active means inhibition above about 31%); conditions: absorbance 615 nm, about 18 h, stronger effect = higher value
# [5] = growth suppression of yeast trafficking mutant, preliminary HTS, modulators of trafficking downstream of Golgi apparatus project, 1536-format plate, OD 615 nm (AID 637; in the data active means inhibition above about 30%); conditions: yeast transport mutant growth, absorbance 615 nm, 18 h; stronger effect = higher value
# [6] = H69AR cells + 2 uM doxorubicin, measured here: viability with 2 uM doxorubicin, stronger effect = lower value
# [7] = H69AR cells, compound alone cytotoxicity
Structure (SMILES),viability [1],viability [2],differential viability (reversal) ([3]; H69AR cells + 2 uM doxorubicin),"viability [3, 6] [%]","viability [3, 7] [%]",inhibition [4],inhibition [5]
O=C(CP(=O)(c1ccccc1)c1ccccc1)N1CCCCC1,111% (inactive),106% (inactive),19% (inactive),86.9,106,-3.51% (inactive),6.83% (inactive)
COc1ccc2c(c1)C(=O)N(c1ccccc1OC)C(=O)C2,74.9% (inactive),92.8% (inactive),-8.61% (inactive),101,92.8,-3.87% (inactive),0.32% (inactive)
C=CCn1c(SCc2cc(=O)n3ccsc3n2)nnc1C1CCCCC1,93.1% (inactive),96.7% (inactive),17.5% (inactive),79.1,96.7,-5.19% (inactive),-0.16% (inactive)
Cc1cc(C)n(-c2ccc3cccc(NS(C)(=O)=O)c3n2)n1,14.3% (active),27.6% (active),-22.8% (inactive),50.4,27.6,-6% (inactive),7.46% (inactive)
CCOC(=O)C1CCCN(C(=O)CNS(=O)(=O)c2ccc(Br)s2)C1 (centres undefined),108% (inactive),95.7% (inactive),17.7% (inactive),78,95.7,-6.71% (inactive),4.13% (inactive)
COc1ccc(CN(C)CC(=O)c2c(N)n(Cc3ccccc3)c(=O)n(C)c2=O)c(OC)c1,96.4% (inactive),93.9% (inactive),10.3% (inactive),83.6,93.9,-3.25% (inactive),6.51% (inactive)
Cn1c(=O)c2c(nc(SCC(=O)NCc3ccc4c(c3)OCO4)n2Cc2ccccc2)n(C)c1=O,93.4% (inactive),92.6% (inactive),-7.06% (inactive),99.7,92.6,0.26% (inactive),-4.13% (inactive)
O=C(CCCNS(=O)(=O)c1ccccc1)NCc1ccco1,94.5% (inactive),99.3% (inactive),6.58% (inactive),92.7,99.3,-4.67% (inactive),1.9% (inactive)
Cc1c(O)c(CN2CCCCC2)cc2c3c(c(=O)oc12)CCC3,103% (inactive),82.2% (inactive),-0.59% (inactive),82.8,82.2,-6.84% (inactive),5.08% (inactive)
COc1ccccc1C(=O)Nc1ccccc1C(=O)N1CCCC1,92.3% (inactive),96% (inactive),11.9% (inactive),84.1,96,-4.68% (inactive),1.27% (inactive)
CCSc1nnc(NC(=O)c2cc(C)oc2C)s1,85% (inactive),99.7% (inactive),12.6% (inactive),87.1,99.7,-3.55% (inactive),3.33% (inactive)
Nc1nc(Nc2cccc3ccccc23)nc(C2CCCC2=O)n1 (centres undefined),89.7% (inactive),18% (active),0.545% (inactive),17.5,18,-4.46% (inactive),3.45% (inactive)
Cc1ccc(NC(=O)CC2Nc3ccccc3NC2=O)cc1Cl (centres undefined),10.1% (active),27.8% (active),-17.1% (inactive),44.9,27.8,-1.17% (inactive),-3.49% (inactive)
O=C(CCn1c(=O)c2sccc2n(CC(=O)NCc2ccco2)c1=O)NCc1ccccc1,93.6% (inactive),96.9% (inactive),4.46% (inactive),92.5,96.9,-0.65% (inactive),-1.59% (inactive)
Cc1cccc(-n2ncc(C#N)c2N)c1,109% (inactive),104% (inactive),3.67% (inactive),100,104,-2.76% (inactive),-1.11% (inactive)
CC(C)(CSc1nncn1N)NS(=O)(=O)c1ccc(Cl)cc1,91.9% (inactive),98.3% (inactive),1.6% (inactive),96.7,98.3,-2.27% (inactive),-0.79% (inactive)
COc1ccc(-c2noc(C3CCCN(C(=O)CCc4ccccc4)C3)n2)cc1 (centres undefined),68.3% (inactive),84.3% (inactive),-5.7% (inactive),90,84.3,-1.97% (inactive),11.1% (inactive)
Nn1cnnc1SCC(=O)Nc1ccc2c(c1)OCCO2,97.5% (inactive),97.1% (inactive),-1.08% (inactive),98.2,97.1,-4.4% (inactive),8.41% (inactive)
CSc1cccc(NC(=O)C2CCN(S(C)(=O)=O)CC2)c1,107% (inactive),90.3% (inactive),0.77% (inactive),89.6,90.3,-4.08% (inactive),2.06% (inactive)
C=CCn1c(=O)c(C(=O)Nc2ccccc2C(=O)OCC)c(O)c2ccccc21,84.3% (inactive),33% (active),-26.9% (inactive),60,33,-7.2% (inactive),6.83% (inactive)
O=C(Nc1ccccc1)N(Cc1cccnc1)Cc1ccco1,86.1% (inactive),96.8% (inactive),12.7% (inactive),84.1,96.8,-4.74% (inactive),1.75% (inactive)

Structure (SMILES),viability [1],viability [2],differential viability (reversal) ([3]; H69AR cells + 2 uM doxorubicin),"viability [3, 6] [%]","viability [3, 7] [%]",inhibition [4],inhibition [5]
Cc1cccc2cc(C(c3nnnn3C(C)(C)C)N3CCN(C(=O)c4ccco4)CC3)c(=O)[nH]c12 (centres undefined),86.4% (inactive),79.3% (inactive),-3.69% (inactive),83,79.3,-6.32% (inactive),0% (inactive)
CCc1ncc(C(O)c2cccc(OC)c2OC)n1C (centres undefined),101% (inactive),98.7% (inactive),11.3% (inactive),87.3,98.7,-3.68% (inactive),4.13% (inactive)
CN(Cc1cnn(C)c1)C(=O)c1cc2ccccc2oc1=O,114% (inactive),103% (inactive),13.3% (inactive),89.9,103,-5.66% (inactive),2.06% (inactive)
O=C(CC1CCCCC1)NCc1ccccn1,92.2% (inactive),95.8% (inactive),12.9% (inactive),82.9,95.8,-3.42% (inactive),-6.67% (inactive)
COc1ccc(/C(O)=C2/C(=O)C(=O)N(Cc3cccnc3)C2c2ccncc2)cc1F (centres undefined),111% (inactive),97.4% (inactive),3.08% (inactive),94.3,97.4,-6.62% (inactive),0.16% (inactive)
COc1ccc(-c2nc(C(N)=O)c3[nH]c(=O)n(-c4cccc(Cl)c4)c3n2)cc1OC,3.29% (active),1.2% (active),-0.93% (inactive),2.13,1.2,6.23% (inactive),-0.33% (inactive)
Cc1cc(C(=O)N2CCN(C(c3ccccc3)c3ccccc3)CC2)no1,121% (inactive),89.1% (inactive),3.42% (inactive),85.7,89.1,-6.18% (inactive),0.16% (inactive)
Nc1nc(NCc2ccco2)nn1-c1ccccc1,98% (inactive),96.7% (inactive),15.7% (inactive),80.9,96.7,-7.07% (inactive),6.03% (inactive)
CC1=C(C(N)=O)C(c2ccc(Cl)cc2Cl)n2ncnc2N1 (centres undefined),91.8% (inactive),101% (inactive),16.7% (inactive),84.7,101,0% (inactive),6.19% (inactive)
CC(CN1CCOCC1)(NS(=O)(=O)c1ccccc1)c1ccccc1 (centres undefined),106% (inactive),95.9% (inactive),9.75% (inactive),86.2,95.9,-1.56% (inactive),0.95% (inactive)
CSc1ccccc1NS(=O)(=O)c1ccccc1,101% (inactive),102% (inactive),10.8% (inactive),90.8,102,-4.61% (inactive),0% (inactive)
O=C(Nc1ncnc2sc3c(c12)CCCCC3)c1ccco1,91.5% (inactive),73.8% (inactive),-0.73% (inactive),74.5,73.8,-2.08% (inactive),3.65% (inactive)
CCOC(=O)C1CCCN(C(=O)c2cccs2)C1 (centres undefined),96.7% (inactive),98.3% (inactive),15.4% (inactive),82.9,98.3,-6.18% (inactive),0.48% (inactive)
CN1CCCC(OC(=O)c2ccc3c(c2)OCCO3)C1 (centres undefined),103% (inactive),106% (inactive),19.1% (inactive),86.7,106,-4.4% (inactive),-2.06% (inactive)
COc1cccc(-c2nc(-c3ccc(NC(=O)Cc4ccccc4OC)cc3)no2)c1,85.3% (inactive),90.6% (inactive),12.8% (inactive),77.8,90.6,9.09% (inactive),-0.95% (inactive)
Cc1ccc2nsnc2c1S(=O)(=O)N1CCN(Cc2ccc3c(c2)OCO3)CC1,91% (inactive),91% (inactive),1.65% (inactive),89.3,91,-3.03% (inactive),2.86% (inactive)
Cn1c(=O)c(=O)n(C)c2cc(S(=O)(=O)Nc3ccc4c(c3)OCCO4)ccc21,99.5% (inactive),94.9% (inactive),6.65% (inactive),88.2,94.9,-0.67% (inactive),8.41% (inactive)
COc1ccc(CN2C(=O)c3ccccc3C2C(=O)NC2CCCC2)c(OC)c1 (centres undefined),104% (inactive),86.2% (inactive),1.22% (inactive),84.9,86.2,0.53% (inactive),-4.6% (inactive)
Cc1ccc(-c2nc(-c3cccnc3)no2)c(C)c1,78.9% (inactive),90.1% (inactive),-0.56% (inactive),90.7,90.1,-6.49% (inactive),-9.52% (inactive)
CN(CC(=O)N1CCN(c2ccccn2)CC1)S(=O)(=O)c1ccc2ccccc2c1,81.5% (inactive),89% (inactive),9.23% (inactive),79.8,89,-2.63% (inactive),-3.33% (inactive)
C#CCN1C(=O)C(O)(CC(=O)c2cc(OC)ccc2OC)c2ccccc21 (centres undefined),78.6% (inactive),38.7% (active),-16.8% (inactive),55.5,38.7,-4.8% (inactive),1.9% (inactive)
